In the library only some 2.3% were active in any assay of this set; here they are far more common.
TRPC4 inh – TRPC4 (mouse) channel inhibition. Q9QUQ5. B-score at 10 µM. AID 2247. 300,000 compounds, 0.39% hits. HEK293 TRPC4beta/mu-opioid, DAMGO-evoked Fluo4 calcium flux; hits give low values;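 active means B-score over 3 SD under the library average, no early fluorescence shift, positive overall ratio signal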
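material = TRPC4beta/mu-opioid receptor HEK293 cell line | probe or stimulus = sequential submaximal and maximal DAMGO stimulation | compound dosing = one concentration per compound | measured by = Fluo4 Ca2+ flux fluorescence | evaluation = integrated fluorescence ratio relative to baseline, converted to per-well B score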
TRPC4 agonist – TRPC4 (mouse) channel activation. HEK293 TRPC4beta/mu-opioid, Fluo4 calcium fluorescence; hits give high values. B-score at 10 µM. 310,000 compounds, 0.49% hits;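 active means B-score above 5 SD of library B-scores, and initial fluorescence ratio not above library mean plus 5 SD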;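 further: positive B-score marks a calcium rise read as TRPC4 activation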
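system = HEK293 cells stably co-expressing mouse TRPC4beta and mu-opioid receptor | schedule = Fluo4 dye loading 45 min at room temperature, 110 s recording | measure = B-scored integrated calcium fluorescence ratio | signal = Fluo4 calcium-sensitive dye fluorescence, kinetic, 1 Hz baseline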
TRPC6 act – mouse TRPC6 channel activation. Q61143. 310,000 compounds, 0.13% hits. HEK293-TRPC6 membrane potential dye fluorescence; hits give high values. B-score at 10 µM;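 active means B-score of the integrated fluorescence ratio above library mean plus 3 SD, and starting fluorescence ratio within library mean plus 5 SD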;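 further: higher score means more depolarization so channel activation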
TRPC6 inh – mouse TRPC6 channel inhibition; B-score at 10 µM; 310,000 compounds, 1.1% hits; Q61143; HEK293-TRPC6, membrane potential dye, ACh-evoked depolarization; hits give low values; AID 2553;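 active means B-score under library mean minus 3 SD, initial fluorescence not abnormally high, positive integrated signal ratio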;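 further: B-score derived from integrated fluorescence ratio over the kinetic read; more negative B-score means stronger inhibition of depolarization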
TRPC4 PAM – TRPC4 (mouse) allosteric potentiation; Q9QUQ5; HEK293 TRPC4beta/mu-opioid, DAMGO EC20, Fluo-4 Ca2+ flux; hits give high values; B-score at 10 µM; 310,000 compounds, 0.42% hits;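 active means B-score of calcium response area above 5 SD of library B-scores, with initial fluorescence ratio within 5 SD of library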
TRPC4 spec 2 – mouse TRPC4 off-target activity of TRPC6 inhibitors, second screen; shares compounds with TRPC6 inh; HEK293 TRPC4/MOR, membrane potential dye fluorescence; channel activated by saturating DAMGO dose; inhibition, % at 10 µM; 920 compounds, 42% hits; AID 2776;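 active means compounds whose fluorescence signal differed from control wells by over 3 SD, either direction, in both duplicate plates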
TRPC4 spec – tests whether TRPC6 inhibitors also affect mouse TRPC4 | shares compounds with TRPC6 inh | HEK293 TRPC4/mu-opioid, membrane potential fluorescence | activity change, negative = inhibition, % at 10 µM | 920 compounds, 61% hits;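 active means rise or fall in signal beyond 3 SD of buffer-only wells in both replicate plates, either sign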;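 further: integrated kinetic ratio of fluorescence range over baseline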
HEK293 MPD ctr 2-1 – second counter-screen for TRPC6 inhibitors: parental HEK293 cells; 920 compounds, 31% hits; AID 2779; parental HEK293 membrane potential dye fluorescence; maximal acetylcholine challenge after compound addition; shares compounds with TRPC6 inh; signal change vs control, % at 10 µM;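 active means membrane potential signal moving either way by over 3 SD of the maximum-effect control, in both duplicate plates, meaning non-specific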
HEK293 MPD ctr-1 – parental HEK293 nonspecific activity of TRPC6 inhibitors | parental HEK293 membrane potential dye fluorescence | membrane potential signal change, % at 10 µM | shares compounds with TRPC6 inh | 920 compounds, 60% hits;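 active means membrane potential signal shifting up or down by more than 3 SD of buffer-only wells, on both duplicate plates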
HEK293 MPD ctr-2 – checks TRPC6 modulator effects in parental HEK293 cells; shares compounds with TRPC6 inh; membrane potential dye fluorescence; membrane potential signal change, % at 10 µM; 2,400 compounds, 51% hits; AID 488924;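 active means membrane potential signal moves up or down beyond 5 SD from buffer-only wells, on both duplicate plates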
HEK293 MPD ctr 2-2 – second counter-screen for TRPC6 modulators: effect in parental HEK293 cells | 2,400 compounds, 14% hits | membrane potential dye fluorescence; after compound, maximal acetylcholine stimulation | shares compounds with TRPC6 inh | AID 488926 | inhibition, % at 10 µM;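 active means membrane potential signal drops by more than 5 SD from the mean control signal, in both duplicate plates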
TRPC4 ctr mod – tests whether TRPC6 modulators also affect mouse TRPC4; HEK293 TRPC4/mu-opioid, membrane potential fluorescence; AID 488927; 2,400 compounds, 69% hits; percent change from control (negative = decrease, positive = increase), % at 10 µM; shares compounds with TRPC6 inh;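 active means membrane potential signal moved up or down beyond 5 SD of buffer control wells, in both duplicate plates, actives on both sides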
TRPC4/MOR inh 2 – mouse TRPC4 off-target activity of TRPC6 modulators, second screen; shares compounds with TRPC6 inh; AID 488928; 2,400 compounds, 55% hits; HEK293 TRPC4/mu-opioid, membrane potential dye fluorescence; stimulated with maximal-effect DAMGO; inhibition, % at 10 µM;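 active means drop in membrane potential signal beyond 5 SD of the control wells in both duplicate plates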;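 further: TRPC4 counter screen for TRPC6 hits run under conditions tuned for TRPC6 not TRPC4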
TRPC6 block conf – mouse TRPC6 inhibitor confirmation. shares compounds with TRPC6 inh. HEK293-TRPC6, membrane potential dye, ACh-evoked depolarization. 3,300 compounds, 43% hits. inhibition, % at 10 µM;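 active means fluorescence ratio falls more than 5 SD below the full-stimulation control mean, in both duplicate runs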;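 further: integrated fluorescence ratio of peak minus minimum over baseline after agonist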
TRPC6 act conf – confirmation of mouse TRPC6 activators | HEK293-TRPC6 membrane potential dye fluorescence, FDSS | 2,800 compounds, 11% hits | AID 488961 | activation, % at 10 µM | shares compounds with TRPC6 inh;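 active means ratio signal rise beyond 5 SD above unstimulated control wells' mean, seen in both duplicate runs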
Large screens that a line does not name were inactive (follow-up assays come after a bar, where shown).

O=C(CC1C(=O)NCCN1CC1CCCCC1)NCc1ccc(F)cc1 (stereo not given)	none
CC(C)Oc1ccc(S(=O)(=O)N2CCOCC2)cc1NC(=O)C(C)Oc1ccc(F)cc1 (stereo not given)	none
OCCNc1nc(-c2ccccc2)nc2ccccc12	none
CCOCCCNC(=S)N1C2CCC1CC(NC(=O)Nc1ccc(C(=O)OCC)cc1)C2 (stereo not given)	TRPC6 inh -7.2 | HEK293 MPD ctr-2 inactive | HEK293 MPD ctr 2-2 inactive | TRPC4 ctr mod inactive | TRPC4/MOR inh 2 inactive | TRPC6 block conf 66%
CCCCc1nc2ccccc2c(N)c1CCC (tested in a mixture with another compound)	TRPC4 inh -6, TRPC6 inh -7.6 | TRPC4 spec 2 15% | TRPC4 spec inactive | HEK293 MPD ctr 2-1 inactive | HEK293 MPD ctr-1 0.7% | TRPC6 block conf 59% | TRPC6 act conf inactive
CC(=O)Nc1ccc(NC(=O)C(C)OC(=O)c2ccc3[nH]c(C)c(C)c3c2)cc1 (stereo not given)	none
Cc1ccc2nc(C)cc(N3CCOCC3)c2c1	TRPC6 inh -11 | HEK293 MPD ctr-2 -300% | HEK293 MPD ctr 2-2 96% | TRPC4 ctr mod -45% | TRPC4/MOR inh 2 69% | TRPC6 block conf 75% | TRPC6 act conf inactive
COc1ccc2c(c1)-c1c(ssc1=S)C(C)(C)N2	TRPC6 inh -5.61 | HEK293 MPD ctr-2 -164.5% | HEK293 MPD ctr 2-2 inactive | TRPC4 ctr mod -33.0% | TRPC4/MOR inh 2 60.0% | TRPC6 block conf 46.0% | TRPC6 act conf inactive
CN(C)CCNC(=O)c1sc2nc(-c3ccccc3)cc(C(F)(F)F)c2c1N	TRPC4 agonist 83, TRPC6 act 16 | HEK293 MPD ctr-2 312% | HEK293 MPD ctr 2-2 inactive | TRPC4 ctr mod 57% | TRPC4/MOR inh 2 45% | TRPC6 act conf 144%
Cc1ccc(Cn2c(=N)c(C(=O)NCCN3CCOCC3)cc3c(=O)n4ccccc4nc32)cc1	TRPC6 inh -6.6, TRPC4 PAM 19 | HEK293 MPD ctr-2 -70% | HEK293 MPD ctr 2-2 98% | TRPC4 ctr mod -14% | TRPC4/MOR inh 2 47% | TRPC6 block conf 40% | TRPC6 act conf inactive
O=C1C(NS(=O)(=O)c2ccc(Br)cc2)=C(N2CCCCC2)C(=O)c2ccccc21	TRPC6 inh -6.3 | HEK293 MPD ctr-2 inactive | HEK293 MPD ctr 2-2 inactive | TRPC4 ctr mod -20% | TRPC4/MOR inh 2 72% | TRPC6 block conf inactive | TRPC6 act conf inactive
CC(C)(C)c1ccc(C(=O)OCCN2CCCCC2)cc1	TRPC6 act 12.6 | HEK293 MPD ctr-2 127.5% | HEK293 MPD ctr 2-2 inactive | TRPC4 ctr mod 26.0% | TRPC4/MOR inh 2 55.5% | TRPC6 block conf inactive | TRPC6 act conf 66.0%
CCN(CC)CCCNC(=O)CSc1nc(C)cc(C)n1	none
CCOc1ccc(S(=O)(=O)N2CCc3cc(OC)c(OC)cc3C2)cc1	TRPC6 act 11.6 | HEK293 MPD ctr-2 inactive | HEK293 MPD ctr 2-2 inactive | TRPC4 ctr mod 10.5% | TRPC4/MOR inh 2 inactive | TRPC6 act conf 114.5%
CCN1CCN(c2ncnc3scc(-c4ccc(C)c(C)c4)c23)CC1	none
CC(C)(C)CC(=O)Nc1nnc(C(F)(F)F)s1	none
CC1CCCC(C)N1C(=O)COC(=O)Cc1c[nH]c2ccccc12 (stereo not given)	none
C[n+]1ccc(/C=C/c2ccc(Br)cc2)cc1	TRPC6 inh -5.2 | HEK293 MPD ctr-2 -78% | HEK293 MPD ctr 2-2 inactive | TRPC4 ctr mod inactive | TRPC4/MOR inh 2 36% | TRPC6 block conf inactive | TRPC6 act conf inactive
Nc1nc(-c2ccccn2)nc(N)c1Cc1ccc(Cl)cc1Cl	none
CCCn1ncc(CN2CCCC(C(=O)c3cccc(OC(C)C)c3)C2)c1C (stereo not given)	TRPC6 inh -5.34 | HEK293 MPD ctr-2 118.5% | HEK293 MPD ctr 2-2 inactive | TRPC4 ctr mod 24.0% | TRPC4/MOR inh 2 40.5% | TRPC6 block conf 50.5%
Cc1ccc2sc(N3CCN(C(=O)C4=COCCO4)CC3)nc2c1C	TRPC6 inh -5.4 | HEK293 MPD ctr-2 inactive | HEK293 MPD ctr 2-2 inactive | TRPC4 ctr mod 17% | TRPC4/MOR inh 2 inactive | TRPC6 block conf 68%
COc1ccc(NC(=O)C2CCCN(c3nn4c(=O)cc(C)nc4s3)C2)cc1 (stereo not given)	none
O=C(CCl)Nc1ccc(Oc2cnc3ccccc3n2)cc1	none
COC(=O)C(NC(=O)CSc1nc(N)cc(=O)[nH]1)c1ccccc1 (stereo not given)	none
CS(=O)(=O)N1CCN(c2ccccc2NC(=O)c2cc3ccccc3o2)CC1	none
CCOC(=O)c1c2n(c3c(NCc4ccccc4)ncnc13)CCCC2	TRPC6 inh -5.2 | HEK293 MPD ctr-2 -94% | HEK293 MPD ctr 2-2 66% | TRPC4 ctr mod -16% | TRPC4/MOR inh 2 46% | TRPC6 block conf 54% | TRPC6 act conf inactive
CS(=O)(=O)N(CC(=O)N1CCc2ccccc2C1)Cc1ccccc1	TRPC6 inh -6.53 | HEK293 MPD ctr-2 inactive | HEK293 MPD ctr 2-2 inactive | TRPC4 ctr mod 12.0% | TRPC4/MOR inh 2 inactive | TRPC6 block conf inactive

Bioassay records from PubChem BioAssay.
